Active and inactive are the calls of the source. No cut-off for these calls is given here.
How the values were obtained:
Lactoylglutathione lyase [1] = target: T1, Lactoylglutathione lyase (Homo sapiens, UniProt Q04760); assay: Inhibition recombinant human N-terminal 6His-tagged GLO1 (2 to 184 residues) expressed in Escherichia coli using MG as substrate preincubated for 15 to 20 mins followed by substrate addition and measured every 1 min for 8 mins
Method in brief: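 Recombinant human GLO1, 40 ng per well, preincubated 15–20 min with inhibitor in 100 mM sodium phosphate pH 7.0. Substrate was GSH + MG hemithioacetal, premixed 20 min at room temperature; DMSO ≤5% final. Absorbance at 240 nm read every 1 min for 8 min. Rates compared with no-inhibitor controls after background subtraction. Chugai-1 as reference.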
Target sequence in this assay (Q04760 whole entry, the tested form may be a part): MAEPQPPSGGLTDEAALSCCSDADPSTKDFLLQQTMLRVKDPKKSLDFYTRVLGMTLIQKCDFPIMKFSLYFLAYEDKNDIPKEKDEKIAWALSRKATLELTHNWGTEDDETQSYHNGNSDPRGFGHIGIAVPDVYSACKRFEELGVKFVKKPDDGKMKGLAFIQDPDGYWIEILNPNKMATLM

Lactoylglutathione lyase [2] = target: T1, Lactoylglutathione lyase; assay: Inhibition recombinant human N-terminal 6His-tagged GLO1 (2 to 184 residues) expressed in Escherichia coli at 50 uM using MG as substrate preincubated for 15 to 20 mins followed by substrate addition and measured every 1 min for 8 mins
Target sequence in this assay (Q04760 2-184 limits assumed): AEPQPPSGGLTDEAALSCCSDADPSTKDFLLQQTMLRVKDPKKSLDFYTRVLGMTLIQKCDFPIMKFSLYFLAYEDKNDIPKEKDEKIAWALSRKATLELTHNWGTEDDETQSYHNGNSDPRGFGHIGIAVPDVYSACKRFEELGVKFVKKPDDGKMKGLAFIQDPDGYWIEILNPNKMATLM

Lactoylglutathione lyase [3] = target: T1, Lactoylglutathione lyase; assay: Inhibition of human GLO1
Target sequence in this assay (Q04760 whole entry, the tested form may be a part): as the sequence (Q04760 whole entry, the tested form may be a part) above

[4] = Toxicity in FVB/NJ mouse at =>50 mg/kg, ip; format: organism-based; conditions: in vivo
Method in brief: (§1)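 Toxicity in mice judged by observation after i.p. dosing.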

[5] = Toxicity in FVB/NJ mouse up to 100 mg/kg, ip; format: organism-based; conditions: in vivo; method in brief: as §1
Mus musculus [6] = assay: Antidepressant-like activity in FVB/NJ mouse assessed as reduction in immobility at 12.5 mg/kg, ip measured after 120 mins by forced swim test; format: functional, organism-based
Method in brief: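 Mice 108–148 days old, 12 h light–dark cycle, tested in the light phase. Each mouse got vehicle (8% DMSO, 18% Tween, […]) on one day and drug on the other, i.p., counterbalanced, about 3 weeks apart. FST run 2 h post-injection: 6 min in a bucket filled 48 cm with 23–25 water. Immobility time analysed by ANOVA with sex and test order as factors.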

[7] = Drug uptake in FVB/NJ mouse brain at 12.5 mg/kg, ip measured after 30 mins post dose by LC-MS/MS analysis; format: ADME, organism-based; conditions: read-out: Drug uptake
Method in brief: (§2)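 Single i.p. dose, then brain sampled at 30, 60, 120 or 240 min, n = 3 per time point. Mice anesthetized with isoflurane and perfused with PBS through the left ventricle. Brains minced, extracted with acetonitrile, bead-homogenized, centrifuged and filtered. LC-MS/MS against an 11-point calibration (5–5000 ng/mL) spiked into blank brain. Median reported as ng/mg wet brain.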

[8] = Drug uptake in FVB/NJ mouse brain at 12.5 mg/kg, ip measured after 60 mins post dose by LC-MS/MS analysis; format: ADME, organism-based; conditions: read-out: Drug uptake; method in brief: as §2
[9] = Drug uptake in FVB/NJ mouse brain at 12.5 mg/kg, ip measured after 120 mins post dose by LC-MS/MS analysis; format: ADME, organism-based; conditions: read-out: Drug uptake; method in brief: as §2
[10] = Drug uptake in FVB/NJ mouse brain at 12.5 mg/kg, ip measured after 240 mins post dose by LC-MS/MS analysis; format: ADME, organism-based; conditions: read-out: Drug uptake; method in brief: as §2
[11] = Drug uptake in FVB/NJ mouse brain at 25 mg/kg, ip measured after 30 mins post dose by LC-MS/MS analysis; format: ADME, organism-based; conditions: read-out: Drug uptake; method in brief: as §2
[12] = Drug uptake in FVB/NJ mouse brain at 25 mg/kg, ip measured after 60 mins post dose by LC-MS/MS analysis; format: ADME, organism-based; conditions: read-out: Drug uptake; method in brief: as §2
[13] = Drug uptake in FVB/NJ mouse brain at 25 mg/kg, ip measured after 120 mins post dose by LC-MS/MS analysis; format: ADME, organism-based; conditions: read-out: Drug uptake; method in brief: as §2
[14] = Drug uptake in FVB/NJ mouse brain at 25 mg/kg, ip measured after 240 mins post dose by LC-MS/MS analysis; format: ADME, organism-based; conditions: read-out: Drug uptake; method in brief: as §2
Mus musculus [15] = assay: In-vivo inhibition of GLO1 in FVB/NJ mouse assessed as increase in methylglyoxal accumulation at 12.5 mg/kg, ip measured at 30 mins post dose by LC-MS/MS analysis relative to control; format: functional
Method in brief: (§3)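 Brain MG measured 30–240 min after i.p. dosing and compared with vehicle-treated mice. Brains taken after PBS perfusion under isoflurane, then acetonitrile extraction, homogenization, centrifugation and filtration. LC-MS/MS quantified against an 11-point calibration (5–5000 ng/mL) in blank brain matrix. Expressed per mg brain tissue.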

Mus musculus [16] = assay: In-vivo inhibition of GLO1 in FVB/NJ mouse assessed as increase in methylglyoxal accumulation at 12.5 mg/kg, ip measured at 240 mins post dose by LC-MS/MS analysis relative to control; format: functional; conditions: in the assay text read “25 mg/kg” for “12.5 mg/kg”; method in brief: as §3

IC50 (Lactoylglutathione lyase [1]) | Structure (SMILES) | other results
11.9 µM | CS(=O)(=O)Nc1ccc(-c2ccco2)c2cccnc12 | 
> 20 µM | O=S(=O)(Nc1cccc2cccnc12)C1CCCCC1 | 
> 200 µM | CC(=O)Nc1cccc2cccnc12 | 
7.3 µM | N#Cc1cccc(S(=O)(=O)Nc2cccc3cccnc23)c1 | 
> 200 µM | CS(=O)(=O)Nc1cccc2ncccc12 | 
11.2 µM | CS(=O)(=O)Nc1ccc(-c2ccc3c(c2)OCO3)c2cccnc12 | 
3.6 µM | O=S(=O)(Nc1cccc2cccnc12)c1ccc2ccccc2c1 | 
> 200 µM | CS(=O)(=O)Nc1cccc2ccncc12 | 
18.5 µM | CS(=O)(=O)Nc1cccc2cccnc12 | inhibition (Lactoylglutathione lyase [2]): > 50%
1.19 µM | COc1cc(OC)cc(-c2ccc(NS(=O)(=O)c3ccccn3)c3ncccc23)c1 | 
5.7 µM | O=S(=O)(Nc1cccc2cccnc12)c1ccc(F)c(F)c1 | 
0.79 µM | O=S(=O)(Nc1ccc(CCc2ccccc2)c2cccnc12)c1ccccn1 | 
> 20 µM | COc1ccccc1S(=O)(=O)Nc1cccc2cccnc12 | 
0.37 µM | O=S(=O)(Nc1ccc(-c2cccc(Cl)c2)c2cccnc12)c1ccccn1 | 
> 20 µM | O=S(=O)(Nc1cccc2cccnc12)C1CC1 | 
> 20 µM | Cn1cc(S(=O)(=O)Nc2cccc3cccnc23)cn1 | 
4.6 µM | O=S(=O)(CCCc1ccccc1)Nc1cccc2cccnc12 | 
> 20 µM | CC(C)S(=O)(=O)Nc1cccc2cccnc12 | 
4.9 µM | O=S(=O)(Nc1cccc2cccnc12)c1cccs1 | 
0.64 µM | COc1ccc(-c2ccc(NS(=O)(=O)c3ccccn3)c3ncccc23)cc1 | 

IC50 (Lactoylglutathione lyase [1]) | Structure (SMILES) | other results
43 µM | Cc1ccc2cccc(NS(C)(=O)=O)c2n1 | 
7.5 µM | O=S(=O)(Nc1cccc2cccnc12)c1ccc(F)cc1 | 
> 100 µM | CS(=O)(=O)Nc1ccc(N2CCCCC2)c2cccnc12 | 
0.59 µM | COc1ccc(-c2ccc(NS(=O)(=O)c3ccccn3)c3ncccc23)cc1Cl | 
0.5 µM | O=S(=O)(Nc1ccc(-c2ccccc2)c2cccnc12)c1ccccn1 | 
1.21 µM | O=S(=O)(Nc1cc(CCc2ccccc2)cc2cccnc12)c1ccccn1 | 
4.2 µM | CC(C)(C)c1ccc(S(=O)(=O)Nc2cccc3cccnc23)cc1 | 
6.6 µM | O=C1Cc2cc(S(=O)(=O)Nc3cccc4cccnc34)ccc2N1 | 
11.2 µM | O=S(=O)(Nc1cccc2cccnc12)c1cccnc1 | 
 | COC(=O)c1c(C)cc(Oc2cc(C)cc(O)c2O)cc1O | Ki (Lactoylglutathione lyase [3]): 0.23 µM
> 20 µM | N#Cc1ccccc1S(=O)(=O)Nc1cccc2cccnc12 | 
0.48 µM | O=S(=O)(Nc1ccc(-c2ccc(Cl)cc2)c2cccnc12)c1ccccn1 | Activity [4]: Toxic
3.9 µM | CSc1nc2ccc(S(=O)(=O)Nc3cccc4cccnc34)cc2s1 | 
6.1 µM | O=S(=O)(Nc1cccc2cccnc12)c1ccc2c(c1)OCO2 | 
1.32 µM | O=S(=O)(Nc1cc(CCc2ccc(F)cc2)cc2cccnc12)c1ccccn1 | 
5.5 µM | Cn1cnc(S(=O)(=O)Nc2cccc3cccnc23)c1 | 
3.9 µM | O=S(=O)(Nc1cccc2cccnc12)c1ccc2ncsc2c1 | 
6.9 µM | COc1cccc(S(=O)(=O)Nc2cccc3cccnc23)c1 | 
> 100 µM | CS(=O)(=O)Nc1ccc(N2CCOCC2)c2cccnc12 | 
6.2 µM | CS(=O)(=O)Nc1ccc(-c2ccc(Cl)cc2)c2cccnc12 | 

IC50 (Lactoylglutathione lyase [1]) | Structure (SMILES) | other results
> 20 µM | CS(=O)(=O)Nc1ccc(-c2cncnc2)c2cccnc12 | 
7.6 µM | O=S(=O)(Cc1ccccc1)Nc1cccc2cccnc12 | 
15.4 µM | CS(=O)(=O)Nc1ccc(-c2cccs2)c2cccnc12 | 
13.9 µM | CS(=O)(=O)Nc1ccc(-c2ccc(F)c(F)c2)c2cccnc12 | 
6.6 µM | N#Cc1ccc(S(=O)(=O)Nc2cccc3cccnc23)cc1 | 
> 200 µM | CS(=O)(=O)Oc1cccc2cccnc12 | 
11.5 µM | CS(=O)(=O)Nc1ccc(-c2ccccc2)c2cccnc12 | 
7 µM | COc1ccc(S(=O)(=O)Nc2cccc3cccnc23)cc1 | 
0.79 µM | O=S(=O)(Nc1ccc(CCc2ccc(F)cc2)c2cccnc12)c1ccccn1 | 
0.46 to 0.463 µM | COc1cc(CCc2cc(NS(=O)(=O)c3ccccn3)c3ncccc3c2)cc(OC)c1 | Activity [5]: Non-Toxic; Activity (Mus musculus [6]): Active; concentration at 0.5 h [7]: 2100 ng/g; concentration at 1 h [8]: 14400 ng/g; concentration at 2 h [9]: 6000 ng/g; concentration at 4 h [10]: 2200 ng/g; concentration at 0.5 h [11]: 400 ng/g; concentration at 1 h [12]: 6700 ng/g; concentration at 2 h [13]: 18900 ng/g; concentration at 4 h [14]: 8300 ng/g; fold change (FC) (Mus musculus [15]): 11; fold change (FC) (Mus musculus [16]): 13
0.54 µM | O=S(=O)(Nc1ccc(-c2ccc(Cl)c(Cl)c2)c2cccnc12)c1ccccn1 | 
> 200 µM | CNS(=O)(=O)c1cccc2cccnc12 | 
8.7 µM | O=S(=O)(CCc1ccccc1)Nc1cccc2cccnc12 | 
14.5 µM | Cc1ccc2cccc(NS(=O)(=O)c3ccccc3)c2n1 | 
8.5 µM | O=S(=O)(Nc1cccc2cccnc12)c1ccccc1 | 
0.72 µM | O=S(=O)(Nc1ccc(-c2ccc(F)cc2)c2cccnc12)c1ccccn1 | 
1.04 µM | COc1cccc(-c2ccc(NS(=O)(=O)c3ccccn3)c3ncccc23)c1 | 
> 20 µM | CCCCS(=O)(=O)Nc1cccc2cccnc12 | 
> 20 µM | CS(=O)(=O)Nc1ccc(-c2ccncc2)c2cccnc12 | 
1.3 µM | O=S(=O)(Nc1cccc2cccnc12)c1ccccn1 | 

Reference: ChEMBL document CHEMBL4368911, “Metal-Binding Pharmacophore Library Yields the Discovery of a Glyoxalase 1 Inhibitor” (J Med Chem, 2019)
